Measured values published in ChEMBL document CHEMBL3621107, “Ring fusion strategy for synthesis and lead optimization of sulfur-substituted anthra[1,2-c][1,2,5]thiadiazole-6,11-dione derivatives as promising scaffold of antitumor agents” (Eur J Med Chem, 2015).
Activity calls are given as the source filed them. The rule behind the calls is not given here.

Assays:
SK-MEL-28 = test: Cytotoxicity against human SK-MEL-28 cells after 48 hrs by SRB assay; format: functional; conditions: SK-MEL-28, 48 h; for CC50: read-out: LC50 (the source's name)
Method in brief: (§1)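 Second-stage NCI-60 panel run by the NCI Developmental Therapeutics Program, covering nine tumour subpanels. Five concentrations were tested: 0.01, 0.1, 1, 10 and 100 μM. Percentage growth at each level was plotted against log10 drug concentration. GI50, TGI and LC50 were read from these dose-response curves. Subpanel MID values were divided into the full-panel MID to give selectivity ratios.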

NCI-H322M = test: Cytotoxicity against human NCI-H322M cells after 48 hrs by SRB assay; format: functional; method in brief: as §1
[1] = Cytotoxicity against human SV-HUC1 cells assessed as survival rate after 72 hrs by MTT assay; format: cell-based; conditions: SV-HUC1 cells, read-out: Survival
Method in brief: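 SV-HUC-1 cells grown in Ham's F-12K with 5% heat-inactivated fetal calf serum, 37 °C, 5% CO2. About 2×10^3 cells/well plated for 24 h, then a range of compound concentrations (DMSO stock diluted into medium; vehicle 0.1% DMSO) for 72 h. MTT added for 3 h at 37 °C; absorbance 570 nm.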

DU-145 [2] = test: Induction of apoptosis in human DU145 cells assessed as cleaved caspase 3 at 3 to 12 uM after 48 hrs by Western blotting; format: functional, cell-based
Method in brief: (§2)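 DU-145 cells were exposed to various concentrations for 48 h. Cells were washed in PBS and lysed on ice for 30 min, then spun at 120000g for 15 min. Protein was measured by Bradford, run on 12% SDS-PAGE and blotted to PVDF. Blots were probed for cleaved PARP and cleaved caspase-3 with chemiluminescent detection and β-actin as loading control; n=3 independent experiments.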

[3] = Cytotoxicity against human WPMY-1cells assessed as survival rate after 72 hrs by MTT assay; format: cell-based; conditions: WPMY-1 cells, read-out: Survival
Method in brief: (§3)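 About 2×10^3 cells/well preincubated 24 h at 37 °C, 5% CO2. Compound freshly dissolved in DMSO, diluted into complete medium and added at various concentrations (vehicle 0.1% DMSO) for 72 h. MTT added for 3 h at 37 °C, absorbance read at 570 nm, survival rate derived.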

[4] = Cytotoxicity against human RWPE1 cells assessed as survival rate after 72 hrs by MTT assay; format: cell-based, RWPE-1; conditions: RWPE1 cells, read-out: Survival; method in brief: as §3
COLO 205 = test: Cytotoxicity against human COLO205 cells after 48 hrs by SRB assay; format: functional; conditions: COLO 205, 48 h
Method in brief: (§4)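 NCI-60 human tumour cell panel screen, second stage, run by the NCI Developmental Therapeutics Program. Compounds were tested at five concentrations (0.01, 0.1, 1, 10 and 100 μM). Percentage growth was plotted against log10 concentration for each cell line. GI50, TGI and LC50 were taken from these dose-response curves.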

DU-145 [5] = test: Induction of apoptosis in human DU145 cells assessed as early apoptotic cells at 3 to 12 uM after 24 hrs by flow cytometry; format: functional, cell-based
IGROV-1 = test: Cytotoxicity against human IGROV1 cells after 48 hrs by SRB assay; format: functional; conditions: IGROV-1, 48 h; method in brief: as §4
DU-145 [6] = test: Induction of apoptosis in human DU145 cells assessed as decreased levels of cyclin D1 at 3 to 18 uM after 48 hrs by Western blotting; format: functional, cell-based
Method in brief: (§5)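 DU-145 lysates were analysed by immunoblot for cyclin D1 and Bcl-2 after dosing across a concentration range. Cells were lysed on ice and cleared by centrifugation. Protein was quantified by Bradford, run on 12% SDS-PAGE and transferred to PVDF, with chemiluminescent detection. α-Tubulin served as loading control; n=3 independent experiments.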

T47D = test: Cytotoxicity against human T47D cells after 48 hrs by SRB assay; format: functional
Method in brief: (§6)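 NCI-60 five-dose study run by NCI DTP at 0.01, 0.1, 1, 10 and 100 µM. Percentage growth at each level was plotted against log10 concentration for each line, and GI50, TGI and LC50 were read from the dose-response curves.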

[7] = biological target: Mitogen-activated protein kinase; ERK1/ERK2 (Homo sapiens) (UniProt P27361+P28482); test: Inhibition of human ERK1/2 phosphorylation in human DU145 cells after 48 hrs by Western blotting; format: cell-based; conditions: DU-145
Method in brief: (§7)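 DU-145 cells were treated at 3, 12 and 18 µM and phospho-ERK1/2 and phospho-p38 were assessed by Western blot. Lysis was on ice with centrifugation, then Bradford protein assay, 12% SDS-PAGE, PVDF transfer and chemiluminescent detection.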

[8] = Cytotoxicity against human colon cancer cells assessed as growth inhibition after 48 hrs by SRB assay; format: functional; conditions: Cancer cell lines
Method in brief: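 Values come from the NCI-60 five-dose panel (0.01–100 µM). The subpanel MID is the mean GI50 over the lines of that tumour subpanel. The selectivity ratio is the full-panel MID divided by the subpanel MID; 3–6 is rated moderate and >6 high.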

MOLT-4 = test: Cytotoxicity against human MOLT4 cells after 48 hrs by SRB assay; format: functional; conditions: MOLT-4, 48 h; method in brief: as §1
UACC-257 = test: Cytotoxicity against human UACC257 cells after 48 hrs by SRB assay; format: functional; conditions: UACC-257, 48 h; method in brief: as §6
DU-145 [9] = test: Induction of apoptosis in human DU145 cells assessed as increase in cleaved PARP at 3 to 12 uM after 48 hrs by Western blotting; format: functional, cell-based; method in brief: as §2
DU-145 [10] = test: Induction of apoptosis in human DU145 cells assessed as cell rounding and shrinkage at 5 uM after 24 hrs by phase contrast microscopy analysis; format: functional, cell-based
Method in brief: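 DU-145 cells were seeded at 5×10^5 per 10 cm dish and treated with various concentrations for 24 h. Unfixed cells were examined and photographed by phase-contrast microscopy for rounding and shrinkage.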

DU-145 [11] = test: Induction of apoptosis in human DU145 cells assessed as decrease in total PARP at 3 to 12 uM after 48 hrs by Western blotting; format: functional, cell-based
DU-145 [12] = test: Induction of apoptosis in human DU145 cells assessed as decreased levels of Bcl-2 at 3 to 18 uM after 48 hrs by Western blotting; format: functional, cell-based; method in brief: as §5
UACC-62 = test: Cytotoxicity against human UACC62 cells after 48 hrs by SRB assay; format: functional; conditions: UACC-62, 48 h; method in brief: as §6
[13] = biological target: MAP kinase p38 (Homo sapiens) (UniProt O15264+Q15759+Q16539+P53778); test: Inhibition of human p38 phosphorylation in human DU145 cells after 48 hrs by Western blotting; format: cell-based; conditions: DU-145; method in brief: as §7
[14] = Cytotoxicity against human EKVX cells after 48 hrs by SRB assay; format: functional; method in brief: as §4

Mitogen-activated protein kinase; ERK1/ERK2 (Homo sapiens), sequence (P27361 whole entry, looked up): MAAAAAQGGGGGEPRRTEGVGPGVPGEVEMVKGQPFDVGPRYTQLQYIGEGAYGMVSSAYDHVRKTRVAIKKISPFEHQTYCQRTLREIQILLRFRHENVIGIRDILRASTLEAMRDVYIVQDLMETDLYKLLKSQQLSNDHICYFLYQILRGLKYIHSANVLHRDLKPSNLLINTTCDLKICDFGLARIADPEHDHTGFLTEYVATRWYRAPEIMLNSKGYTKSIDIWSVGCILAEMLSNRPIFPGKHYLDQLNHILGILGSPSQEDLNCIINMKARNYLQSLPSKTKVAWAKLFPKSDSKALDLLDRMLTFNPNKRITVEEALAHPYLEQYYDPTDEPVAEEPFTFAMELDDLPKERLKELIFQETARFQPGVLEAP
Mitogen-activated protein kinase; ERK1/ERK2 (Homo sapiens), sequence (P28482 whole entry, looked up): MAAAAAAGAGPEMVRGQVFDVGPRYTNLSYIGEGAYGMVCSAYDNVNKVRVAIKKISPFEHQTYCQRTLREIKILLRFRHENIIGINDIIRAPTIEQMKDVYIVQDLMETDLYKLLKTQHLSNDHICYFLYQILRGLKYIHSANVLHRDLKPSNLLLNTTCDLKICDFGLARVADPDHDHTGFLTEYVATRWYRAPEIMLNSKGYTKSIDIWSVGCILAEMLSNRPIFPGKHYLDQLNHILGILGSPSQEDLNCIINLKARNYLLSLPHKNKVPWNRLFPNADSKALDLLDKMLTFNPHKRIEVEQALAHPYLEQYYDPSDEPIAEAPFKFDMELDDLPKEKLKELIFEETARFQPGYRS

| SMILES | GI50 (SK-MEL-28) | TGI (SK-MEL-28) | CC50 (SK-MEL-28) | GI50 (NCI-H322M) | LC50 (concentration causing 50% net cell kill) (NCI-H322M) | TGI (NCI-H322M) | GI50 (COLO 205) | LC50 (COLO 205) | TGI (COLO 205) | GI50 (IGROV-1) | LC50 (IGROV-1) | GI50 (T47D) | LC50 (concentration killing 50% of cells) (T47D) | TGI (T47D) | GI50 [8] | GI50 (MOLT-4) | LC50 (MOLT-4) | TGI (MOLT-4) | GI50 (UACC-257) | LC50 (UACC-257) | further results |
| --- | --- | --- | --- | --- | --- | --- | --- | --- | --- | --- | --- | --- | --- | --- | --- | --- | --- | --- | --- | --- | --- |
| CC(C)Sc1cc2c(c3nsnc13)C(=O)c1ccccc1C2=O | 2.72 µM | 5.99 µM | 18.8 µM | 2.85 µM | 38.7 µM | 11 µM | 13.3 µM | 51 µM | 20.6 µM | 0.96 µM | 9.18 µM | 0.38 µM | 9.11 µM | 2.15 µM | 4.94 µM | 0.18 µM | > 100 µM | 0.49 µM | 0.57 µM | 4.47 µM | viability at 72 h [1]: 80%; Activity (DU-145 [2]): Active; viability at 72 h [3]: 50%; viability at 72 h [4]: 60%; Activity (DU-145 [5]): Active; TGI (IGROV-1): 3.01 µM; Activity (DU-145 [6]): Active; inhibition [7]: Active; TGI (UACC-257): 1.88 µM; Activity (DU-145 [9]): Active; Activity (DU-145 [10]): Active; Activity (DU-145 [11]): Active; Activity (DU-145 [12]): Active; GI50 (UACC-62): 1.35 µM; LC50 (UACC-62): 5.26 µM; TGI (UACC-62): 2.67 µM; inhibition [13]: Active |
| O=C1c2ccccc2C(=O)c2c1cc(Sc1ccc(F)cc1F)c1nsnc21 | 1.87 µM | 3.81 µM | 7.75 µM | 96.5 µM | > 100 µM | > 100 µM | 13.7 µM | 56.2 µM | 27.7 µM | 2.93 µM | 46.6 µM | 0.86 µM | 7.02 µM | 2.57 µM | 7.43 µM | 1.11 µM | > 100 µM | 5.46 µM | 1.59 µM | 18 µM | TGI (IGROV-1): 10.2 µM; GI50 [14]: 20.8 µM; LC50 [14]: > 100 µM; TGI [14]: 66.5 µM; TGI (UACC-257): 4.64 µM; GI50 (UACC-62): 1.73 µM; LC50 (UACC-62): 12.9 µM; TGI (UACC-62): 4.37 µM |
| O=C1c2ccccc2C(=O)c2c1cc(Sc1cccc(Cl)c1)c1nsnc21 | 1.93 µM | 4.19 µM | 9.09 µM | 18.6 µM | 61.9 µM | 33.9 µM | 20 µM | 61.3 µM | 35 µM | 2.07 µM | 26.7 µM | 1.29 µM | 8.72 µM | 3.35 µM | 10.5 µM | 0.64 µM | > 100 µM | 3.27 µM | 1.52 µM | 6.54 µM | TGI (IGROV-1): 5.37 µM; GI50 [14]: 16 µM; LC50 [14]: 55 µM; TGI [14]: 29.7 µM; TGI (UACC-257): 3.15 µM; GI50 (UACC-62): 1.6 µM; LC50 (UACC-62): 6.54 µM; TGI (UACC-62): 3.26 µM |
| O=C1c2ccccc2C(=O)c2c1cc(SCc1ccccc1)c1nsnc21 | 10.3 µM | 17.5 µM | 42.9 µM | > 50 µM | > 50 µM | > 50 µM | 35.5 µM | > 50 µM | > 50 µM | 6.06 µM | 38.9 µM | 1.16 µM | 42.9 µM | 5.29 µM | 16.1 µM | 1.2 µM | > 50 µM | 3.62 µM | 9.05 µM | 35.4 µM | TGI (IGROV-1): 15.4 µM; GI50 [14]: 14.2 µM; LC50 [14]: > 50 µM; TGI [14]: 26.3 µM; TGI (UACC-257): 17.1 µM; GI50 (UACC-62): 8.22 µM; LC50 (UACC-62): 33.7 µM; TGI (UACC-62): 18.6 µM |
| O=C1c2ccccc2C(=O)c2c1cc(Sc1ccccc1Br)c1nsnc21 | 20.9 µM | > 50 µM | > 50 µM | > 50 µM | > 50 µM | > 50 µM | > 50 µM | > 50 µM | > 50 µM | 19.1 µM | > 50 µM | 3.7 µM | > 50 µM | 18.3 µM | 21.4 µM | 7.21 µM | > 50 µM | 41.2 µM | 8.56 µM | > 50 µM | GI50 [14]: > 50 µM; LC50 [14]: > 50 µM; TGI [14]: > 50 µM; TGI (UACC-257): 20.9 µM; GI50 (UACC-62): 12 µM; LC50 (UACC-62): > 50 µM; TGI (UACC-62): 40.8 µM |
